For data set [1], the system named is L1210. As to the kind of experiment: Antitumor activity against mouse L1210 cells allografted in BDF1 mouse assessed as increase in host survival time at 100 mg/kg, ip administered on day 2 and 6 relative to control. The settings on record: route intraperitoneal. It is filed as functional. An outline of the steps:
(§1)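 BDF1 mice received ip L1210 lymphoid leukemia cells on day 0. Compounds were then given ip in saline, saline/Tween 80, or Klucel vehicle, repeated every fourth day at a fixed dose from the 400, 200, 100 mg/kg series. Assays used three or six mice, with vehicle-treated controls. T/C % is treated over control mean survival time, expressed as percent.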

The target of data set [2] is Lactoylglutathione lyase (Saccharomyces cerevisiae). Put plainly: Competitive inhibition of yeast glyoxalase-1 using methylglyoxal and glutathione as substrate by Lineweaver-Burk plot analysis.
Data set [3] relates to Mus musculus. As to the kind of experiment: Toxicity in BDF1 mouse allografted with mouse L1210 cells at 100 mg/kg, ip administered on day 2 and 6. Type of data set: organism-based. The settings on record: in vivo. The arrangement: dose 100 mg/kg, route intraperitoneal. In short, it runs like this:
(§2)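 BDF1 mice implanted ip on day 0 with L1210 lymphoid leukemia cells. Compound given ip as a suspension in saline, saline with Tween 80, or Klucel (HPC), with injections every fourth day. Multiple dose levels 400, 200 and 100 mg/kg; three- or six-mouse groups. Toxicity scored as survivors per animals started, recorded on day 5.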

The test system of data set [4] is L1210. As to the kind of experiment: Antitumor activity against mouse L1210 cells allografted in BDF1 mouse assessed as increase in host survival days at 100 mg/kg, ip administered on day 2 and 6 relative to control. It is filed as functional. The settings on record: route intraperitoneal. In short, it runs like this: (§3)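 L1210 lymphoid leukemia cells were implanted ip in BDF1 mice on day 0. Compounds were given ip as suspensions in saline, saline with Tween 80, or Klucel (hydroxypropylcellulose). Injections were repeated every fourth day at the same dose. Groups had three or six mice, and controls received vehicle only. The read-out was mean survival time in days for treated and control animals.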

Data set [5] deals with Lactoylglutathione lyase (Saccharomyces cerevisiae). As to the kind of experiment: Inhibition of yeast glyoxalase-1 using methylglyoxal and glutathione as substrate. The note with it: read-out: I50.
The subject of data set [6] is Mus musculus. Put plainly: Toxicity in BDF1 mouse allografted with mouse L1210 cells at 200 mg/kg, ip administered on day 2 and 6. More on the design: dose 200 mg/kg, route intraperitoneal. It is filed as organism-based. The note with it: in vivo. An outline of the steps:
as §2

Data set [7] deals with L1210. As to the kind of experiment: Antitumor activity against mouse L1210 cells allografted in BDF1 mouse assessed as increase in host survival time at 200 mg/kg, ip administered on day 2 and 6 relative to control. The note with it: route intraperitoneal. Type of data set: functional. An outline of the steps: as §1
Data set [8] concerns L1210. As to the kind of experiment: Antitumor activity against mouse L1210 cells allografted in BDF1 mouse assessed as increase in host survival days at 200 mg/kg, ip administered on day 2 and 6 relative to control. It is filed as functional. The note with it: route intraperitoneal. In short, it runs like this: as §3
Data set [9] relates to L1210. Put plainly: Antitumor activity against mouse L1210 cells allografted in BDF1 mouse assessed as increase in host survival time at 100 mg/kg, ip administered on day 1 relative to control. Type of data set: functional. The settings on record: route intraperitoneal.
Data set [10] concerns L1210. Put plainly: Antitumor activity against mouse L1210 cells allografted in BDF1 mouse assessed as increase in host survival days at 100 mg/kg, ip administered on day 1 relative to control. Type of data set: functional. The note with it: route intraperitoneal.
Data set [11] relates to Mus musculus. Put plainly: Toxicity in BDF1 mouse allografted with mouse L1210 cells at 100 mg/kg, ip administered on day 1. Type of data set: organism-based. More on the design: dose 100 mg/kg, route intraperitoneal. The settings on record: in vivo. In short, it runs like this:
as §2

Data set [12] concerns L1210. As to the kind of experiment: Antitumor activity against mouse L1210 cells allografted in BDF1 mouse assessed as increase in host survival days at 200 mg/kg, ip administered on day 1, 5, and 9 relative to control. It is filed as functional. The settings on record: route intraperitoneal. An outline of the steps: as §3
In data set [13] the test system is L1210. Put plainly: Antitumor activity against mouse L1210 cells allografted in BDF1 mouse assessed as increase in host survival time at 200 mg/kg, ip administered on day 1, 5, and 9 relative to control. It is filed as functional. The settings on record: route intraperitoneal. In short, it runs like this:
as §1

Data set [14] has as its system Mus musculus. As to the kind of experiment: Toxicity in BDF1 mouse allografted with mouse L1210 cells at 200 mg/kg, ip administered on day 1, 5, and 9. Type of data set: organism-based. More on the design: dose 200 mg/kg, route intraperitoneal. The settings on record: in vivo. An outline of the steps: as §2
Data set [15] deals with L1210. As to the kind of experiment: Antitumor activity against mouse L1210 cells allografted in BDF1 mouse assessed as increase in host survival time at 100 mg/kg, ip administered on day 1, 5, and 9 relative to control. The note with it: route intraperitoneal. It is filed as functional. An outline of the steps:
as §1

Data set [16] relates to Mus musculus. As to the kind of experiment: Toxicity in BDF1 mouse allografted with mouse L1210 cells at 100 mg/kg, ip administered on day 1, 5, and 9. Type of data set: organism-based. More on the design: dose 100 mg/kg, route intraperitoneal. The settings on record: in vivo. In short, it runs like this:
as §2

In data set [17] the test system is L1210. As to the kind of experiment: Antitumor activity against mouse L1210 cells allografted in BDF1 mouse assessed as increase in host survival days at 100 mg/kg, ip administered on day 1, 5, and 9 relative to control. Type of data set: functional. The settings on record: route intraperitoneal. An outline of the steps:
as §3

Data set [18] deals with Mus musculus. As to the kind of experiment: Toxicity in BDF1 mouse allografted with mouse L1210 cells at 400 mg/kg, ip administered on day 1. The note with it: in vivo. The arrangement: dose 400 mg/kg, route intraperitoneal. Type of data set: organism-based. An outline of the steps:
as §2

Data set [19] concerns L1210. Put plainly: Antitumor activity against mouse L1210 cells allografted in BDF1 mouse assessed as increase in host survival days at 400 mg/kg, ip administered on day 1 relative to control. It is filed as functional. The note with it: route intraperitoneal.
The test system of data set [20] is L1210. Put plainly: Antitumor activity against mouse L1210 cells allografted in BDF1 mouse assessed as increase in host survival time at 400 mg/kg, ip administered on day 1 relative to control. Type of data set: functional. The note with it: route intraperitoneal.

The structures appear in SMILES notation.

Turning to `CCCCSC(=O)C(C)O` (stereo not given), in the data set with L1210 [1], the Time is 10 days. This compound also displayed a Ki in data set [2] of 12.9 mM. Moreover, in the data set on Mus musculus [3], the Activity entry is “Toxic”. In addition, the T/C in the data set on L1210 [4] came to 99%. In [5], the IC50 was 16.5 mM.
On to `CC(O)C(=O)SCc1ccccc1` (stereo not given), for which, in the data set with Mus musculus [6], the Activity result is given as “Toxic”. For the same compound, the Ki in [2] came out at 5.5 mM. Further, the Time with L1210 [7] worked out at 10.3 days. In the data set on L1210 [8], the T/C came out at 98%. In addition, in data set [5], the IC50 stood at 7.1 mM.
In [2], `CCCCSC(=O)C(O)c1ccccc1` (stereo not given) came in with a Ki of 29.6 mM. Further, the Time in the data set on L1210 [9] came out at 9.8 days. In addition, the T/C in the data set with L1210 [10] came out at 105%. The IC50 in [5] was 37.8 mM. In addition, the Activity entry in the data set with Mus musculus [11] is on record as “Toxic”.
Consider `O=C(SCc1ccccc1)C(O)c1ccccc1` (stereo not given), for which the T/C with L1210 [12] is 100%. In addition, the Time with L1210 [13] was 10.7 days. Also, the affinity in data set [2], expressed as Ki, was 6.3 mM. Moreover, in the data set on Mus musculus [14], the Activity result is recorded as “Toxic”. Also, the IC50 in data set [5] amounted to 8.1 mM.
The like results for `COC(=O)CSC(=O)C(O)c1ccccc1` (stereo not given) were, in that order, 103%, 10.5 days, 8.2 mM, “Toxic” and 10.5 mM.
As to `CCCCOC(=O)CSC(=O)C(O)c1ccccc1` (stereo not given), the Time in the data set with L1210 [15] is 10.2 days. In the data set with Mus musculus [16], the Activity result is reported as “Toxic”. Also, the Ki in [2] stood at 34.7 mM. Further, in data set [5], the IC50 was 44.5 mM. The T/C in the data set on L1210 [17] is given as 105%.
With `COC(=O)CCSC(=O)C(O)c1ccccc1` (stereo not given), the Activity entry with Mus musculus [18] is given as “Toxic”. The T/C in the data set on L1210 [19] was 105%. For the same compound, in data set [2], the affinity corresponds to a Ki of 38.6 mM. Further, in data set [5], the IC50 is 49.6 mM. Also, in the data set with L1210 [20], the Time was found to be 9.8 days.

The term Ki denotes a measure of affinity in units of concentration, obtained from inhibition or displacement. Low values mean a stronger hold on the target, high ones a looser hold on the target. In general, T/C refers to the ratio of treated to control.
